Assay results reported in ChEMBL document CHEMBL1139303, “One-pot synthesis of 5-phenylimino, 5-thieno or 5-oxo-1,2,3-dithiazoles and evaluation of their antimicrobial and antitumor activity” (2009).
In brackets after ≈: the same amount, converted by molar mass. Activity calls are given as the source filed them. No cut-off for these calls is given here.

Legend:
[1] = system: Klebsiella pneumoniae; experiment: Antibacterial activity against Klebsiella pneumoniae CIP 53153 at 50 ug after 24 hrs by agar diffusion method; assay type: functional, organism-based
In short: (§1)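 Bacteria pre-grown 24 h on nutritive agar (tryptone soy agar for E. faecalis, L. inocua) at 37 °C (30 °C for E. faecalis, L. inocua, B. cereus). Agar well diffusion with 50 µg compound in 80% DMSO; 80% DMSO alone as control. Inhibition zone diameter averaged from triplicate, scored 6-9, 9-12, >12 mm.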

[2] = system: Nakaseomyces glabratus; experiment: Antifungal activity against Candida glabrata DSM6425 at 50 ug after 24 hrs by agar diffusion method; assay type: functional
In short: (§2)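 Yeasts grown on yeast extract peptone dextrose medium at 30 °C for 24 h, then agar well diffusion with 50 µg compound in 80% DMSO; 80% DMSO alone as control. Averaged inhibition zone diameter from triplicate, scored 6-9, 9-12 or >12 mm.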

[3] = system: MDA-MB-231; experiment: Antiproliferative activity against human MDA-MB-231 cells at 10 uM after 72 hrs by MTT assay; assay type: functional; conditions: MDA-MB-231, 72 h
In short: (§3)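 5000 cells per well added to pre-equilibrated medium at 37 °C; compounds from 10^-3 M DMSO stocks, final 10^-5 M. After 72 h, MTT (5 g/L) for 4 h, formazan dissolved in DMSO, OD 550 nm. % growth inhibition vs 1% DMSO medium (0%) and 10% SDS lysis (100%); mean ± SEM, 24 measures, three independent experiments.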

[4] = system: Staphylococcus aureus; experiment: Antibacterial activity against Staphylococcus aureus ATCC 25923 at 50 ug after 24 hrs by agar diffusion method; assay type: functional; conditions: for zone of inhibition at 50 µg/disc: Staphylococcus aureus, ATCC 25923, 24 h, read-out: IZ; in short: as §1
[5] = system: Bacillus cereus; experiment: Antibacterial activity against Bacillus cereus at 50 ug after 24 hrs by agar diffusion method; assay type: functional; conditions: for zone of inhibition at 50 µg/disc: read-out: IZ; in short: as §1
[6] = system: Pichia kudriavzevii; experiment: Antifungal activity against Issatchenkia orientalis DSM6128 at 50 ug after 24 hrs by agar diffusion method; assay type: functional, organism-based; in short: as §2
[7] = system: Listeria innocua; experiment: Antibacterial activity against Listeria innocua at 50 ug after 24 hrs by agar diffusion method; assay type: functional; in short: as §1
[8] = system: Candida tropicalis; experiment: Antifungal activity against Candida tropicalis DSM 1346 at 50 ug after 24 hrs by agar diffusion method; assay type: functional; in short: as §2
[9] = system: Enterococcus faecalis; experiment: Antibacterial activity against Enterococcus faecalis CIP 103214 at 50 ug after 24 hrs by agar diffusion method; assay type: functional; in short: as §1
[10] = system: MCF7; experiment: Antiproliferative activity against human MCF7 cells after 72 hrs by MTT assay; assay type: functional; conditions: MCF7, 72 h; in short: as §3
[11] = system: Candida albicans; experiment: Antifungal activity against Candida albicans ATCC 10231 at 50 ug after 24 hrs by agar diffusion method; assay type: functional; in short: as §2
[12] = system: Pseudomonas aeruginosa; experiment: Antibacterial activity against Pseudomonas aeruginosa ATCC 27853 at 50 ug after 24 hrs by agar diffusion method; assay type: functional, organism-based; in short: as §1
[13] = system: MDA-MB-231; experiment: Antiproliferative activity against human MDA-MB-231 cells after 72 hrs by MTT assay; assay type: functional; conditions: MDA-MB-231, 72 h; in short: as §3
[14] = system: Escherichia coli; experiment: Antibacterial activity against Escherichia coli ATCC 25922 at 50 ug after 24 hrs by agar diffusion method; assay type: functional; in short: as §1
[15] = system: Candida tropicalis; experiment: Antifungal activity against Candida tropicalis DSM 1346 after 24 hrs by broth macrodilution method; assay type: functional; conditions: DSM 1346, 24 h
In short: (§4)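 Yeasts pre-grown on yeast extract peptone dextrose medium, 30 °C, 24 h. MIC and MFC by macro-dilution broth method; compounds in DMSO, max 2.13% solvent in cultures. Amphotericin B and fluconazole as references. MFC/MIC ratio computed; ≥4 taken as fungistatic. Triplicate.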

[16] = system: Staphylococcus aureus; experiment: Antibacterial activity against Staphylococcus aureus ATCC 25923 after 24 hrs by broth macrodilution method; assay type: functional; conditions: ATCC 25923, 24 h
In short: (§5)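 Bacteria pre-grown 24 h on nutritive agar (tryptone soy agar for E. faecalis, L. inocua) at 37 °C (30 °C for E. faecalis, L. inocua, B. cereus). MIC and MBC determined by macro-dilution broth method; MBC = lowest concentration killing 99.99% of inoculum. Compounds in DMSO, max 2.13% solvent in cultures. Triplicate.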

[17] = system: Nakaseomyces glabratus; experiment: Antifungal activity against Candida glabrata DSM6425 after 24 hrs by broth macrodilution method; assay type: functional; conditions: DSM6425, 24 h; in short: as §4
[18] = system: Nakaseomyces glabratus; experiment: Ratio of MFC to MIC against Candida glabrata DSM6425; assay type: functional; in short: as §4
[19] = system: Candida albicans; experiment: Antifungal activity against Candida albicans ATCC 10231 after 24 hrs by broth macrodilution method; assay type: functional; conditions: ATCC 10231, 24 h; in short: as §4
[20] = system: Bacillus cereus; experiment: Antibacterial activity against Bacillus cereus after 24 hrs by broth macrodilution method; assay type: functional; in short: as §5
[21] = system: Escherichia coli; experiment: Antibacterial activity against Escherichia coli ATCC 25922 after 24 hrs by broth macrodilution method; assay type: functional; conditions: ATCC 25922, 24 h; in short: as §5

SMILES	Activity [1]	Activity [2]	inhibition at 10 µM [3]	Activity [4]	Activity [5]	Activity [6]	Activity [7]	Activity [8]	Activity [9]	GI50 [10]	Activity [11]	Activity [12]	GI50 [13]	Activity [14]	zone of inhibition at 50 µg/disc [4]	other results
c1ccc(/N=c2\ssnc2-c2cccs2)cc1	inactive	inactive	0%	inactive	inactive	inactive	inactive	inactive	inactive	> 10 µM	inactive	inactive	> 10 µM	inactive	–	–
c1ccc(/N=c2\ssnc2-c2cc3ccccc3o2)cc1	inactive	inactive	0%	inactive	inactive	inactive	inactive	inactive	inactive	10 µM	inactive	inactive	> 10 µM	inactive	–	–
O=[N+]([O-])c1ccc(-c2nssc2=S)cc1	inactive	inactive	0%	–	inactive	inactive	inactive	inactive	inactive	> 10 µM	inactive	inactive	> 10 µM	inactive	6 mm	–
CCOC(=O)c1nss/c1=N\c1ccccc1	inactive	–	0%	–	–	inactive	inactive	–	inactive	> 10 µM	–	inactive	> 10 µM	inactive	6 mm	zone of inhibition at 50 µg/disc ([2]; DSM6425, 24 h, read-out: IZ): 9 mm; zone of inhibition at 50 µg/disc [5]: 6 mm; MFC [15]: > 48 mg/L; MIC [15]: 32 mg/L (≈ 120 µM); MBC [16]: > 48 mg/L; MIC [16]: 48 mg/L (≈ 180 µM); MFC [17]: 48 mg/L (≈ 180 µM); MIC [17]: 32 mg/L (≈ 120 µM); zone of inhibition at 50 µg/disc ([8]; DSM 1346, 24 h, read-out: IZ): 9 mm; Ratio [18]: 1.5; MFC [19]: > 48 mg/L; MIC [19]: 48 mg/L (≈ 180 µM); zone of inhibition at 50 µg/disc ([11]; ATCC 10231, 24 h, read-out: IZ): > 12 mm; MBC [20]: > 48 mg/L; MIC [20]: 48 mg/L (≈ 180 µM)
Cc1nss/c1=N\c1ccccc1	inactive	inactive	0%	inactive	inactive	inactive	inactive	inactive	inactive	> 10 µM	inactive	inactive	> 10 µM	inactive	–	–
Cc1nssc1=S	inactive	inactive	0%	–	inactive	inactive	inactive	inactive	inactive	> 10 µM	inactive	inactive	> 10 µM	inactive	6 mm	MBC [16]: > 48 mg/L; MIC [16]: 48 mg/L (≈ 322 µM)
c1ccc(/N=c2\ssnc2-c2ccccc2)cc1	inactive	inactive	0%	–	inactive	inactive	inactive	inactive	inactive	10 µM	inactive	inactive	> 10 µM	inactive	6 mm	–
S=c1ssnc1-c1ccccc1	inactive	inactive	0%	–	–	inactive	inactive	inactive	inactive	> 10 µM	inactive	inactive	> 10 µM	inactive	12 mm	zone of inhibition at 50 µg/disc [5]: 9 mm; MBC [16]: > 48 mg/L; MIC [16]: 32 mg/L (≈ 151 µM); MBC [20]: > 48 mg/L; MIC [20]: > 48 mg/L
O=c1ssnc1-c1ccccc1	inactive	inactive	0%	inactive	inactive	inactive	inactive	inactive	inactive	> 10 µM	inactive	inactive	> 10 µM	–	–	MBC [21]: > 48 mg/L; MIC [21]: > 48 mg/L; zone of inhibition at 50 µg/disc ([14]; ATCC 25922, 24 h, read-out: IZ): 6 mm
O=[N+]([O-])c1ccc(-c2nss/c2=N\c2ccccc2)cc1	inactive	inactive	0%	inactive	inactive	inactive	inactive	inactive	inactive	10 µM	inactive	inactive	> 10 µM	inactive	–	–
S=c1ssnc1-c1cc2ccccc2o1	inactive	inactive	0%	inactive	inactive	inactive	inactive	inactive	inactive	> 10 µM	inactive	inactive	> 10 µM	inactive	–	–
Fc1ccc(-c2nssc2=S)cc1	inactive	inactive	0%	inactive	inactive	inactive	inactive	inactive	inactive	> 10 µM	inactive	inactive	> 10 µM	inactive	–	–
S=c1ssnc1-c1cccs1	inactive	inactive	0%	inactive	inactive	inactive	inactive	inactive	inactive	> 10 µM	inactive	inactive	> 10 µM	inactive	–	–
Fc1ccc(-c2nss/c2=N\c2ccccc2)cc1	inactive	inactive	0%	inactive	inactive	inactive	inactive	inactive	inactive	10 µM	inactive	inactive	> 10 µM	inactive	–	–
